Experiment [1] has as its system SMMC-7721. In words: Cytotoxicity against human SMMC7721 cells after 48 hrs by MTT assay. The experiment is classed as functional, cell-based. The note with it: SMMC-7721, 48 h. The gist of the method: (§1)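 MCF-7 and 7721 cells were plated at 1 × 10⁵ cells/ml and exposed for 48 h to a concentration range of compound added from DMSO (final DMSO/medium below 0.001). MTT (5 mg/mL stock in PBS) was added for 3 h, and formazan was dissolved in SDS 200 g/L/50% formamide lysis buffer (pH 4.7). Absorbance was read at 570 nm, with ≥3 experiments. IC50 was taken from mean % absorbance plotted against concentration.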
A general note: Tetrazolium assays rely on reduction of a dye to a coloured formazan, in cell work by metabolically active cells.

Experiment [2] concerns HeLa. In words: Ratio of IC50 for amonafide to compound for human HeLa cells. The experiment is classed as functional.
Experiment [3] deals with HeLa. In words: Cytotoxicity against human HeLa cells after 48 hrs by MTT assay. Format: functional, cell-based.
Experiment [4] concerns MCF7. Kind of experiment: Cytotoxicity against human MCF7 cells after 48 hrs by MTT assay. Format: functional, cell-based. The note with it: MCF7, 48 h. The gist of the method: as §1
Experiment [5] concerns SMMC-7721. In words: Ratio of IC50 for amonafide to compound for human SMMC7721 cells. Format: functional. The gist of the method:
(§2)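 The ratio compares IC50s from the 48 h MTT assay on MCF-7 or 7721 cells (1 × 10⁵ cells/ml, readout at 570 nm, ≥3 experiments). Amonafide was run as the control under the same conditions, and the ratio is its IC50 divided by the compound's.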

The subject of experiment [6] is Nucleic Acid. In words: Induction of DNA cleavage measured using 2 hrs UV-irradiated Escherichia coli super coiled pBR322 DNA assessed as formation of linear form 3 DNA at 100 uM by agarose gel electrophoresis. Format: nucleic-acid assay. The gist of the method:
(§3)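 Supercoiled pBR322 plasmid (0.05 mM bp) in Tris-HCl (pH 7.5) was incubated with compound at 37 °C and irradiated with 365 nm UV for 2 h. Controls were DNA alone, with and without irradiation. Cleavage forms were resolved on 1% agarose gel electrophoresis.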

The subject of experiment [7] is Calf thymus DNA. Kind of experiment: Binding affinity to calf thymus DNA assessed as DNA damage at increasing compound to DNA ratio by viscosity measurement. To be noted: Bos taurus. The experiment is classed as nucleic-acid assay. In outline:
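Calf thymus DNA was dissolved in 30 mM Tris-HCl (pH 7.5), held overnight at 4 °C, sonicated for 10 min and filtered to remove insoluble material. Viscosity was then measured as the compound-to-DNA ratio was increased.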

In experiment [8] the test system is MCF7. Kind of experiment: Ratio of IC50 for amonafide to compound for human MCF7 cells. The experiment is classed as functional. The gist of the method: as §2
Experiment [9] relates to Calf thymus DNA. Kind of experiment: Binding affinity to calf thymus DNA assessed as induction of hypochromatic effect by spectrophotometry. The experiment is classed as nucleic-acid assay. The note with it: Bos taurus. The gist of the method: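 UV-vis absorption spectra of a fixed compound concentration were recorded during stepwise addition of calf thymus DNA in 30 mM Tris-HCl (pH 7.5). Hypochromicity and bathochromic shift were monitored, and the binding constant was calculated from an equation applied to the absorbance data.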

The test system of experiment [10] is Nucleic Acid. Kind of experiment: Induction of DNA cleavage measured using 2 hrs UV-irradiated Escherichia coli super coiled pBR322 DNA assessed as formation of relaxed open circular form 2 DNA at 100 uM by agarose gel electrophoresis. The experiment is classed as nucleic-acid assay. In outline:
as §3

Experiment [11] concerns Calf thymus DNA. Kind of experiment: Binding affinity to calf thymus DNA at compound to DNA ratio of >0.20 to < 0.80 by circular dichroism. To be noted: Bos taurus. The experiment is classed as nucleic-acid assay. In outline: (§4)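 CD spectra were recorded on calf thymus DNA at a fixed concentration in Tris-HCl buffer (pH 7.0). Compound was titrated at R (compound/DNA) ratios of 0.02, 0.04, 0.10, 0.16, 0.20, 0.30, 0.40, 0.60, 0.80, 1.00, 1.2 and 1.40, and compared with free DNA.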

The test system of experiment [12] is Calf thymus DNA. In words: Binding affinity to calf thymus DNA at compound to DNA ratio of > 0.80 by circular dichroism. The note with it: Bos taurus. The experiment is classed as nucleic-acid assay. The gist of the method:
as §4
Background: Circular dichroism is the unequal absorption of left and right circularly polarised light.

The test system of experiment [13] is Calf thymus DNA. Kind of experiment: Binding affinity to calf thymus DNA at compound to DNA ratio of <= 0.20 by circular dichroism. The note with it: Bos taurus. The experiment is classed as nucleic-acid assay. In outline:
as §4

Calls of active or inactive are those of the source. The rule behind the calls is not given here. A value given as a limit tells only on which side of the number the result lay.

A word on the IC50: it is the concentration at which inhibition is half-maximal. Read a high IC50 as a need for much substance.

Consider `CN(C)CCN1C(=O)c2cccc3c(-n4cc(-c5ccccc5)nn4)ccc(c23)C1=O`, for which the results for the 50% inhibitory concentration (IC50) in the experiment with SMMC-7721 [1], with HeLa [3] and with MCF7 [4] were 463 nM, 1020 nM and 323 nM, respectively. Further, the figures for the “Ratio IC50” value with HeLa [2], in the experiment with SMMC-7721 [5] and in the experiment with MCF7 [8] were 1.7, 9.2 and 5.2, respectively. The outcome with Nucleic Acid [6], in the experiment on Calf thymus DNA [7] and with Nucleic Acid [10] was Active. For the same molecule, the Kb with Calf thymus DNA [9] came to 2.95 ×10⁵ /M.

With `O=C1c2cccc3c(-n4cc(-c5ccccc5)nn4)ccc(c23)C(=O)N1CCN1CCNCC1`, the IC50 with SMMC-7721 [1] turned out to be 1540 nM; with HeLa [3], 96700 nM; in the experiment on MCF7 [4] it was 836 nM. Moreover, the result in the experiment with Nucleic Acid [10] was Active.

Turning to `CCN(CC)CCN1C(=O)c2cccc3c(-n4cc(-c5ccccc5)nn4)ccc(c23)C1=O`, the IC50 was determined as 1890 nM in the experiment with SMMC-7721 [1], 26900 nM in the experiment with HeLa [3] and 1090 nM in the experiment with MCF7 [4]. The result with Calf thymus DNA [11], in the experiment with Calf thymus DNA [13], in the experiment with Nucleic Acid [6] and in the experiment with Nucleic Acid [10] was Active. Further, the outcome in the experiment with Calf thymus DNA [12] was inactive.

As for `CN(C)CCN1C(=O)c2cccc3cc(N)cc(c23)C1=O` [AMONAFIDE], the IC50 stood at 4270 nM with SMMC-7721 [1], 1730 nM with HeLa [3] and 1680 nM in the experiment on MCF7 [4].

Turning to `O=C1c2cccc3c(-n4cc(-c5ccccc5)nn4)ccc(c23)C(=O)N1CCO`, the IC50 in the experiment on SMMC-7721 [1], in the experiment on HeLa [3] and in the experiment with MCF7 [4] was more than 100000 nM each time. The outcome in the experiment on Calf thymus DNA [7] was inactive. For the same molecule, in the experiment on Nucleic Acid [10], the result was Active.

Turning to `CCCCN1C(=O)c2cccc3c(-n4cc(-c5ccccc5)nn4)ccc(c23)C1=O`, the results for the IC50 in the experiment with SMMC-7721 [1], in the experiment with HeLa [3] and with MCF7 [4] were 32900 nM, 19600 nM and 19500 nM, respectively. The result in the experiment on Nucleic Acid [10] was Active.

The values above are taken from ChEMBL document CHEMBL1759858, “The novel anti-tumor agents of 4-triazol-1,8-naphthalimides: synthesis, cytotoxicity, DNA intercalation and photocleavage” (Eur J Med Chem, 2011).
